The values below come from ChEMBL document CHEMBL1275541, “A plasmid-borne blaOXA-58 gene confers imipenem resistance to Acinetobacter baumannii isolates from a Lebanese hospital” (2008).

Assay [1] has as its system Acinetobacter baumannii. Briefly: Antibacterial activity against Acinetobacter baumannii PFGE type A isolate by microdilution method. It is filed as functional. Put shortly: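 MIC by broth microdilution following CLSI M7-A6; susceptibility interpreted with CLSI breakpoints.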
Background: Dilution methods test growth across graded concentrations, often in twofold steps.

Assay [2] relates to Acinetobacter baumannii. The experiment in a line: Antibacterial activity against Acinetobacter baumannii PFGE type A isolate by microdilution method in presence of Sulbactam. Format: functional.
Assay [3] deals with Acinetobacter baumannii. The experiment in a line: Antibacterial activity against Acinetobacter baumannii PFGE type A isolate assessed as reduction of MIC by microdilution method in presence of 200 mM NaCl. It is filed as functional. Put shortly:
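Broth microdilution MIC per CLSI M7-A6 with CLSI breakpoints. Carbapenem MICs compared with and without 200 mM NaCl to gauge the oxacillinase contribution. blaOXA-58-carrying PFGE type 1 isolates served as CHDL-positive reference and a blaOXA-58-negative PFGE type 2 isolate as CHDL-negative reference.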

Assay [4] concerns Acinetobacter baumannii. The experiment in a line: Antibacterial activity against Acinetobacter baumannii PFGE type A isolate assessed as reduction of MIC by microdilution method in presence of 200 mg/liter cloxacillin. Format: functional, organism-based. Put shortly: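 AmpC contribution was probed by liquid microdilution per CLSI M7-A6. Carbapenem MICs were read with and without 200 mg/liter cloxacillin.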

Assay [5] relates to Acinetobacter baumannii. The experiment in a line: Antibacterial activity against imipenem-susceptible Acinetobacter baumannii Ab F PFGE type B transconjugant by microdilution method. Format: functional. Put shortly:
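Transconjugants came from filter mating of imipenem-resistant donors Ab 1 or Ab 8 (PFGE type A) with recipient Ab F (PFGE type B). They were selected on brain heart infusion agar with imipenem 16 mg/liter plus trimethoprim-sulfamethoxazole 250 mg/liter. MICs were then read by microdilution per CLSI M7-A6.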

Assay [6] relates to Acinetobacter baumannii. The experiment in a line: Ratio of MIC for imipenem-susceptible Acinetobacter baumannii Ab F PFGE type B transconjugant to MIC for imipenem-susceptible Acinetobacter baumannii Ab F PFGE type B transconjugant in presence of 200 nM NaCl. It is filed as functional. Conditions: in the assay text read “200 mM NaCl” for “200 nM NaCl”. A digest of the protocol: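 Carbapenem MICs measured by liquid microdilution with and without 200 mM NaCl, to gauge the oxacillinase contribution. Controls were blaOXA-58-carrying PFGE type 1 isolates (CHDL-positive) and a blaOXA-58-negative PFGE type 2 isolate (CHDL-negative). Transconjugants came from filter mating into recipient Ab F and were selected on brain heart infusion agar with imipenem 16 mg/liter plus trimethoprim-sulfamethoxazole 250 mg/liter.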

The test system of assay [7] is Acinetobacter baumannii. The experiment in a line: Antibacterial activity against Acinetobacter baumannii PFGE type A isolate by Etest MBL strip method. Format: functional. Put shortly: (§1)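 Imipenem MIC and MBL activity were read with Etest MBL strips on all PFGE type A isolates. A. baumannii AC-54/97, an IMP-2 MBL producer, was the MBL-positive reference strain.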

The subject of assay [8] is Acinetobacter baumannii. Briefly: Antibacterial activity against Acinetobacter baumannii PFGE type A isolate by Etest MBL strip method in presence of EDTA. It is filed as functional. Put shortly:
as §1

For assay [9], the system named is Acinetobacter baumannii. The experiment in a line: Antibacterial activity against Acinetobacter baumannii PFGE type A isolate by microdilution method in presence of Tazobactam. Format: functional.

Values after ≈ are worked out from the molar mass of the structure shown. Active and inactive are the calls of the source. The rule behind the calls is not given here.

In general, MIC refers to the least concentration at which growth counts as inhibited. Broadly, the MIC50 is an inhibitory concentration at the 50% level, which refers to growth in some studies and to a panel of isolates in others. As a reminder, the MIC90 is an inhibitory concentration at the 90% level, which refers to growth in some studies and to a panel of isolates in others. Take `NCC[C@H](O)C(=O)N[C@@H]1C[C@H](N)[C@@H](O[C@H]2O[C@H](CN)[C@@H](O)[C@H](O)[C@H]2O)[C@H](O)[C@H]1O[C@H]1O[C@H](CO)[C@@H](O)[C@H](N)[C@H]1O` [AMIKACIN]: in assay [1], the MIC was 64 µg/mL (≈ 109 µM), the MIC50 was 64 µg/mL (≈ 109 µM) and the MIC90 amounted to 125 µg/mL (≈ 213 µM).

On to `CC1(C)S[C@@H]2[C@H](NC(=O)[C@H](N)c3ccccc3)C(=O)N2[C@H]1C(=O)O` [AMPICILLIN], for which, in assay [2], the MIC stood at 8 µg/mL, the MIC50 was found to be 8 µg/mL and the MIC90 was 16 µg/mL.

On to `CO/N=C(\C(=O)N[C@@H]1C(=O)N2C(C(=O)[O-])=C(C[N+]3(C)CCCC3)CS[C@H]12)c1csc(N)n1` [CEFEPIME], for which, in assay [1], the MIC turned out to be 16 µg/mL (≈ 33.3 µM), the MIC50 was found to be 16 µg/mL (≈ 33.3 µM) and the MIC90 worked out at 32 µg/mL (≈ 66.6 µM).

Regarding `CC(C)(O/N=C(\C(=O)N[C@@H]1C(=O)N2C(C(=O)[O-])=C(C[n+]3ccccc3)CS[C@H]12)c1csc(N)n1)C(=O)O` [CEFTAZIDIME], the MIC50 in assay [1] was determined as 250 µg/mL (≈ 457 µM). In assay [1], this compound returned an MIC90 of 250 µg/mL (≈ 457 µM). Moreover, the outcome in assay [3] and in assay [4] was inactive.

In assay [1], `O=C(O)c1cn(C2CC2)c2cc(N3CCNCC3)c(F)cc2c1=O` [CIPROFLOXACIN] had an MIC50 of 64 µg/mL (≈ 193 µM) and an MIC90 of 250 µg/mL (≈ 754 µM).

The compound `C[C@@H](O)[C@H]1C(=O)N2C(C(=O)O)=C(SCCNC=N)C[C@H]12` [IMIPENEM ANHYDROUS] showed an MIC50 in assay [1] of 16 µg/mL (≈ 53.4 µM). Besides, the MIC90 in assay [1] amounted to 16 µg/mL (≈ 53.4 µM). Further, the MIC in assay [3] came out at 2 µg/mL; in assay [5], 16 µg/mL (≈ 53.4 µM); in [7] it was 8 µg/mL (≈ 26.7 µM); in assay [8] it was 4 µg/mL. Besides, the result in [4] was inactive. Besides, the Ratio in assay [6] amounted to 8.

In the case of `C[C@@H](O)[C@H]1C(=O)N2C(C(=O)O)=C(S[C@@H]3CN[C@H](C(=O)N(C)C)C3)[C@H](C)[C@H]12` [MEROPENEM], in [1], the MIC50 is 8 µg/mL (≈ 20.9 µM) and the MIC90 was determined as 8 µg/mL (≈ 20.9 µM).

`CCN1CCN(C(=O)N[C@@H](C(=O)N[C@@H]2C(=O)N3[C@@H]2SC(C)(C)[C@@H]3C(=O)O)c2ccccc2)C(=O)C1=O` [PIPERACILLIN]: in [9], the MIC was found to be 125 µg/mL, the MIC50 was 125 µg/mL and the MIC90 was 250 µg/mL.

As for COLISTIN, in assay [1], the MIC50 was found to be 2 µg/mL and the MIC90 came out at 4 µg/mL.

In assay [1], GENTAMICIN returned an MIC50 of 125 µg/mL and an MIC90 of 250 µg/mL.
